Here are results for 6 molecules from ChEMBL document CHEMBL3271988, “Nitrogen analogues of 1,4-benzoquinones. Activities against the ascitic sarcoma 180 of mice” (J Med Chem, 1978).

Structures are written as SMILES. Calls of active or inactive are those of the source.

Data set [1] has as its system Sarcoma-180. Kind of data set: Antitumor activity against mouse Sarcoma 180 cells allografted in Swiss mouse assessed as survival time at 6 mg/kg, ip three doses were given at 24 hrs interval starting 24 hrs after allograft injection relative to control. Particulars: route intraperitoneal. In kind it is functional. Put shortly:
(§1)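 Swiss mice inoculated ip with 10^6 ascitic sarcoma 180 cells. Compound given ip daily ×3 at 24-h intervals, starting 24 h after inoculation. Controls received isotonic saline on the same schedule; 6 mice per group. Mice alive at 60 days counted as 60 days in mean survival (±SD).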

Data set [2] relates to Sarcoma-180. The data set is described as follows: Antitumor activity against mouse Sarcoma 180 cells allografted in Swiss mouse assessed as survival at 6 mg/kg, ip three doses were given at 24 hrs interval starting 24 hrs after allograft injection measured after 5 days. It is filed as functional, organism-based. More on the design: dose 6 mg/kg. Put shortly: (§2)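 Swiss mice were injected ip with 10^6 ascitic sarcoma 180 cells. Three daily ip doses followed, the first 24 h after cell injection. The read-out was the number of mice surviving at 5 days, out of 6 treated.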

For data set [3], the system named is Sarcoma-180. Kind of data set: Antitumor activity against mouse Sarcoma 180 cells allografted in Swiss mouse at 6 mg/kg, ip three doses were given at 24 hrs interval starting 24 hrs after allograft injection relative to control. It is filed as functional. As to conditions: route intraperitoneal. Put shortly:
(§3)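 Swiss mice received 10^6 ascitic sarcoma 180 cells ip, then three ip doses 24 h apart starting at 24 h. Controls got isotonic salt solution on the same schedule. T/C% is mean survival time of treated over controls (6 mice per group).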

For data set [4], the system named is Sarcoma-180. Kind of data set: Antitumor activity against mouse Sarcoma 180 cells allografted in Swiss mouse assessed as cure at 6 mg/kg, ip three doses were given at 24 hrs interval starting 24 hrs after allograft injection measured after 60 days. In kind it is functional, organism-based. More on the design: dose 6 mg/kg. Put shortly: (§4)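 Swiss mice given 10^6 ascitic sarcoma 180 cells ip. Starting 24 h later, three ip doses were given 24 h apart. Controls got isotonic salt solution on the same schedule. A cure was a mouse alive with no evidence of cancer cells 60 days after cell injection, reported per 6 mice.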

The nature of data set [5]: Half life of the compound in water at pH 7 at 25 degC by spectrophotometry. In kind it is physicochemical. Put shortly: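 Compound dissolved in absolute ethanol, then diluted into 0.01 M Tris buffer brought to pH 7 with HCl, 25 °C. Absorbance at λmax followed over hours or days; log absorbance vs time fitted by least squares, rate constant and half-time taken from the slope.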

A short description of data set [6]: Acute toxicity in single ip dosed Swiss mouse assessed as death up to 5 days. In kind it is organism-based. Particulars: in vivo. Put shortly: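 Male Swiss mice given one ip dose. LD50 taken as the single dose killing 50% of animals within 5 days.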
Data set [7] in a line: Redox potential of the compound in alcohol-water solution. As to conditions: buffer.
Data set [8] deals with Sarcoma-180. The data set is described as follows: Antitumor activity against mouse Sarcoma 180 cells allografted in Swiss mouse assessed as weight gain at 6 mg/kg, ip three doses were given at 24 hrs interval starting 24 hrs after allograft injection measured after 3 days relative to control. It is filed as functional. As to conditions: route intraperitoneal. Put shortly:
(§5)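 Ascitic sarcoma 180 model in Swiss mice: 10^6 cells ip, then three ip doses at 24-h intervals beginning 24 h later. Mice were weighed 1 day after cell injection and again 3 days later (24 h after the third dose). Percent weight gain of treated mice was compared with saline-treated controls on the same schedule.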

Data set [9] has as its system Sarcoma-180. The data set is described as follows: Antitumor activity against mouse Sarcoma 180 cells allografted in Swiss mouse at 15 mg/kg, ip three doses were given at 24 hrs interval starting 24 hrs after allograft injection relative to control. It is filed as functional. As to conditions: route intraperitoneal. Put shortly: as §3
The test system of data set [10] is Sarcoma-180. Kind of data set: Antitumor activity against mouse Sarcoma 180 cells allografted in Swiss mouse assessed as weight gain at 15 mg/kg, ip three doses were given at 24 hrs interval starting 24 hrs after allograft injection measured after 3 days relative to control. As to conditions: route intraperitoneal. It is filed as functional. Put shortly: as §5

Data set [11] deals with Sarcoma-180. The data set is described as follows: Antitumor activity against mouse Sarcoma 180 cells allografted in Swiss mouse assessed as survival time at 15 mg/kg, ip three doses were given at 24 hrs interval starting 24 hrs after allograft injection relative to control. As to conditions: route intraperitoneal. In kind it is functional. Put shortly: as §1
Data set [12] concerns Sarcoma-180. The data set is described as follows: Antitumor activity against mouse Sarcoma 180 cells allografted in Swiss mouse assessed as survival at 15 mg/kg, ip three doses were given at 24 hrs interval starting 24 hrs after allograft injection measured after 5 days. It is filed as functional, organism-based. More on the design: dose 15 mg/kg. Put shortly: as §2
In data set [13] the test system is Sarcoma-180. Kind of data set: Antitumor activity against mouse Sarcoma 180 cells allografted in Swiss mouse assessed as cure at 15 mg/kg, ip three doses were given at 24 hrs interval starting 24 hrs after allograft injection measured after 60 days. It is filed as functional, organism-based. Details: dose 15 mg/kg. Put shortly:
as §4

For data set [14], the system named is Sarcoma-180. Kind of data set: Antitumor activity against mouse Sarcoma 180 cells allografted in Swiss mouse at 10 mg/kg, ip three doses were given at 24 hrs interval starting 24 hrs after allograft injection relative to control. As to conditions: route intraperitoneal. It is filed as functional. Put shortly:
as §3

Data set [15] relates to Sarcoma-180. The data set is described as follows: Antitumor activity against mouse Sarcoma 180 cells allografted in Swiss mouse assessed as survival at 10 mg/kg, ip three doses were given at 24 hrs interval starting 24 hrs after allograft injection measured after 5 days. In kind it is functional, organism-based. More on the design: dose 10 mg/kg. Put shortly:
as §2

Data set [16] concerns Sarcoma-180. Kind of data set: Antitumor activity against mouse Sarcoma 180 cells allografted in Swiss mouse assessed as survival time at 10 mg/kg, ip three doses were given at 24 hrs interval starting 24 hrs after allograft injection relative to control. It is filed as functional. As to conditions: route intraperitoneal. Put shortly:
as §1

In data set [17] the test system is Sarcoma-180. The data set is described as follows: Antitumor activity against mouse Sarcoma 180 cells allografted in Swiss mouse assessed as weight gain at 10 mg/kg, ip three doses were given at 24 hrs interval starting 24 hrs after allograft injection measured after 3 days relative to control. In kind it is functional. Particulars: route intraperitoneal. Put shortly: as §5

Data set [18] relates to Sarcoma-180. Kind of data set: Antitumor activity against mouse Sarcoma 180 cells allografted in Swiss mouse assessed as cure at 10 mg/kg, ip three doses were given at 24 hrs interval starting 24 hrs after allograft injection measured after 60 days. In kind it is functional, organism-based. More on the design: dose 10 mg/kg. Put shortly:
as §4

Data set [19] concerns Sarcoma-180. Kind of data set: Antitumor activity against mouse Sarcoma 180 cells allografted in Swiss mouse assessed as weight gain at 30 mg/kg, ip three doses were given at 24 hrs interval starting 24 hrs after allograft injection measured after 3 days relative to control. It is filed as functional. Particulars: route intraperitoneal. Put shortly:
as §5

Data set [20] has as its system Sarcoma-180. Kind of data set: Antitumor activity against mouse Sarcoma 180 cells allografted in Swiss mouse assessed as survival at 30 mg/kg, ip three doses were given at 24 hrs interval starting 24 hrs after allograft injection measured after 5 days. In kind it is functional, organism-based. Details: dose 30 mg/kg. Put shortly:
as §2

In data set [21] the test system is Sarcoma-180. Kind of data set: Antitumor activity against mouse Sarcoma 180 cells allografted in Swiss mouse assessed as survival time at 30 mg/kg, ip three doses were given at 24 hrs interval starting 24 hrs after allograft injection relative to control. In kind it is functional. As to conditions: route intraperitoneal. Put shortly: as §1
The subject of data set [22] is Sarcoma-180. Kind of data set: Antitumor activity against mouse Sarcoma 180 cells allografted in Swiss mouse at 30 mg/kg, ip three doses were given at 24 hrs interval starting 24 hrs after allograft injection relative to control. It is filed as functional. As to conditions: route intraperitoneal. Put shortly:
as §3

The test system of data set [23] is Sarcoma-180. Kind of data set: Antitumor activity against mouse Sarcoma 180 cells allografted in Swiss mouse assessed as cure at 30 mg/kg, ip three doses were given at 24 hrs interval starting 24 hrs after allograft injection measured after 60 days. More on the design: dose 30 mg/kg. It is filed as functional, organism-based. Put shortly:
as §4

Turning to `CC1=C/C(=N\c2ccc(N(C)C)cc2)C=CC1=O`, in the data set with Sarcoma-180 [1], the Survival stood at 18 days. Further, in the data set with Sarcoma-180 [2], the outcome was Active. This molecule also displayed a T/C in the data set on Sarcoma-180 [3] of 127%. The outcome in the data set on Sarcoma-180 [4] was inactive. Moreover, the half-life in data set [5] is 83.8 days. Besides, the LD50 at 120 h in [6] was determined as 27 mg/kg. The Redox potential in data set [7] was 0.604 V. The Activity in the data set with Sarcoma-180 [8] is on record as -0.6%.
For the molecule `O=C1C=CC(=Nc2ccc([O-])cc2)C=C1.[Na+]`, the T/C in the data set on Sarcoma-180 [9] worked out at 214%. Further, the Activity with Sarcoma-180 [10] is reported as -2.2%. For the same molecule, in the data set with Sarcoma-180 [11], the Survival was 32.8 days. Further, in data set [6], the LD50 at 120 h was 50 mg/kg. For the same molecule, in the data set on Sarcoma-180 [12], the outcome was Active.
For the molecule `O=C1C=CC(=NBr)C=C1`, in the data set with Sarcoma-180 [13], the outcome was inactive. In the data set with Sarcoma-180 [9], this molecule had a T/C of 145%. Also, the Activity in the data set on Sarcoma-180 [10] is on record as -3.8%. Besides, the Survival in the data set on Sarcoma-180 [11] was 15.5 days. In addition, in [6], the 50% lethal dose (LD50) at 120 h was 40 mg/kg. Moreover, in data set [7], the Redox potential is given as 0.518 V. Besides, the result in the data set on Sarcoma-180 [12] was Active.
Regarding `COC1=C/C(=N\c2ccc(N(C)C)cc2)C=CC1=O`, the T/C with Sarcoma-180 [14] is 181%. Further, in [6], the LD50 at 120 h came out at 25 mg/kg. Further, the outcome in the data set on Sarcoma-180 [15] was Active. The Survival in the data set with Sarcoma-180 [16] amounted to 19.3 days. Moreover, the Activity in the data set on Sarcoma-180 [17] amounted to 1.9%. The outcome in the data set with Sarcoma-180 [18] was inactive. Moreover, the Redox potential in data set [7] was determined as 0.561 V.
Molecule `O=C1C(Cl)=CC(=NCl)C=C1Cl` came in with a T/C in the data set with Sarcoma-180 [14] of 220%. In [5], this molecule showed a half-life of 1.67 days. In addition, in data set [6], the LD50 at 120 h was 20 mg/kg. Also, in the data set on Sarcoma-180 [15], the outcome was Active. The Survival in the data set with Sarcoma-180 [16] was found to be 25.3 days. Further, the Activity with Sarcoma-180 [17] is -14.2%. In addition, the outcome in the data set with Sarcoma-180 [18] was inactive. Further, in data set [7], the Redox potential was 0.659 V.
`CN(C)c1ccc(N=C2C=CC(=O)C=C2)cc1`: the Activity in the data set with Sarcoma-180 [19] is listed as -0.9%. The outcome in the data set with Sarcoma-180 [20] was Active. In data set [5], this molecule had a half-life of 29.2 days. The Survival with Sarcoma-180 [21] is 19.2 days. Further, the LD50 at 120 h in data set [6] turned out to be 80 mg/kg. Further, the Redox potential in data set [7] stood at 0.628 V. The molecule also had a T/C in the data set with Sarcoma-180 [22] of 132%. The result with Sarcoma-180 [23] was inactive.

Broadly, the T/C is the result in the treated group divided by that in the control group, in per cent. As usually defined, the half-life is the time needed for the level to fall by half in the phase considered. High values mean slow decline, low ones rapid decline. A word on the LD50: it is the dose at which mortality reaches 50%.
